PubChem BioAssay
Records with an inconclusive call do not appear. Active and inactive are the calls of the source.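 The calls were made as follows, unless noted: active = growth inhibition above 25% in both replicates, a cutoff set 3 SD above the mean; inconclusive = above 25% in only one replicate; inactive = the rest.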

Key:
[1] = OD615 S. cerevisiae growth inhibition, permissive medium, pilot counter-assay, permissive growth control for S. cerevisiae lifespan shortening project (AID 705); details: OD615, 24 h, at 10 µM, stronger effect = higher value
Method in brief: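 System: Engineered DeaD yeast | Buffer or medium: SC raffinose/galactose permissive medium | Doses: 10 µM single dose, 0.25% DMSO | Times: 24 h exposure, 30 °C | Measured by: OD615 turbidity read | Read-out: Yeast growth inhibition indicated by reduced 24 h OD615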

[2] = Restrictive medium S. cerevisiae growth inhibition, OD615, pilot screen of yeast lifespan reduction project, restrictive growth control (AID 706;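 active = growth inhibition above a set limit, 3 SD over mean compound inhibition, in both replicates, cut at about 43% in these data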;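 also: modified DeaD lifespan yeast strain shifted to restrictive glucose medium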); details: OD615, 48 h, at 10 µM, stronger effect = higher value
Method in brief: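 Assay system: engineered S. cerevisiae DeaD strain; Buffer or medium: CSMM-D glucose medium; Dosing: 10 µM compound, 0.25% DMSO; Times: cell pre-growth 4 h, compound exposure 48 h, 30 °C; Detection: absorbance (optical density) measured at 615 nm.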

[3] = viability gain of MRP-1-high H69AR cells under doxorubicin, pilot screen, MRP-1 activator project, CellTiter-Glo, duplicate (AID 807;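 active = viability increase at or above a cutoff of the median across tested compounds plus 3 SD, cut at about 8.5% in these data, passing the limit was not always enough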;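 also: compound pretreatment 18-22 h then 72 h combined with doxorubicin; 0% = doxorubicin alone and 100% = vehicle without doxorubicin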); details: H69AR viability with doxorubicin, CellTiter-Glo luminescence; at 10 µM; stronger effect = higher value
[4] = growth suppression of beta-catenin knockout HCT116, pilot screen, human colon tumor cells (AID 823;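 active = cell viability at or below a set limit in both duplicate runs, the limit being the all-compound median minus 4 SD, cut at about 23% in these data, passing the limit was not always enough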;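 also: 0% = wells killed by 20 µM Hyamine and 100% = untreated DMSO cell wells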); details: CellTiter-Glo, 60 h, at 10 µM, stronger effect = lower value
[5] = growth suppression of PTEN-deleted HCT116, pilot screen, cell-based, HCT116 clonal line, CellTiter-Glo (AID 824;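 active = viability at or below 27.92% in each of two runs, the all-compound median minus 4 SD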;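 also: 0% = 20 µM Hyamine control and 100% = vehicle cell control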); details: 60 h, at 10 µM, stronger effect = lower value
[6] = inhibitors of the yeast RAM network, pilot screen, dse1pr::URA3 reporter, 5-FOA selection (AID 869;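 active = inhibition over a set limit, the all-compound mean plus 3 SD, in both replicate runs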;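 also: 0% = DMSO wells with no growth and 100% = 10 µM 1-NA-PP1 with full growth; RAM network block rescues cells from 5-FOA so hits raise OD615 growth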); details: S. cerevisiae dse1pr::URA3 5-FOA growth, OD615, 2 d; at 10 µM; stronger effect = higher value; strain carries analog-sensitive mutant Cbk1 kinase
[7] = RAM signaling pathway blockade in yeast – S. cerevisiae, Pdr1DBD-CYC8 efflux-inhibited sensitized strain, primary screen (AID 1298;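 active = RAM network inhibition above 8.4% in each of two replicates, 3 SD over the compound average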;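 also: 0% = DMSO untreated cells without growth and 100% = 10 µM 1-NA-PP1 full growth; higher means more yeast growth rescued from 5-FOA killing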); details: S. cerevisiae cbk1-as DSE1-URA3 strain, 5-FOA growth OD615, 2 d; at 50 µM; stronger effect = higher value

O=C(CN(Cc1ccccc1F)S(=O)(=O)c1ccc(Cl)cc1)NCCCO
inactive: growth inhibition [1] -12.7% | growth inhibition [2] -2.21% | viability increase [3] -2.15% | viability [4] 102% | viability [5] 93.7% | inhibition [6] 0.495% | RAM network inhibition [7] 1.84%

CCOc1cccc(C2c3c(oc4cc(C)c(C)cc4c3=O)C(=O)N2CCCN(C)C)c1 (stereo unspecified)
inactive: growth inhibition [1] 1.31% | growth inhibition [2] -0.895% | viability increase [3] -3.58% | viability [4] 92.9% | viability [5] 85.9% | inhibition [6] 1.8% | RAM network inhibition [7] 2.55%

CC(C)Cc1nnc(NC(=O)CCN2C(=O)c3ccccc3C2=O)s1
inactive: growth inhibition [1] 5.23% | growth inhibition [2] 16% | viability increase [3] 0.42% | viability [4] 106% | viability [5] 98.4% | inhibition [6] 1.21% | RAM network inhibition [7] 9.47%

Cc1ccc(Cl)cc1N1CCN(C(=O)CCC(=O)O)CC1
inactive: growth inhibition [1] -10.9% | growth inhibition [2] -29.2% | viability increase [3] -1.08% | viability [4] 95.6% | viability [5] 91.3% | inhibition [6] 1.51% | RAM network inhibition [7] 2.18%

O=C(O)c1ccccc1C(=O)NCC(O)COCC1CC=CCC1 (stereo unspecified)
inactive: growth inhibition [1] -14.5% | growth inhibition [2] -16.2% | viability increase [3] -1.89% | viability [4] 101% | viability [5] 100% | inhibition [6] 1.33% | RAM network inhibition [7] 3.55%

CCOc1ccccc1NC(=O)C1Cc2ccccc2CN1S(C)(=O)=O (stereo unspecified)
inactive: growth inhibition [1] -8.32% | growth inhibition [2] -7.46% | viability increase [3] -5.66% | viability [4] 82.9% | viability [5] 80.6% | inhibition [6] 0.37% | RAM network inhibition [7] 3%

Cc1ccc(-n2nnc3c(=O)n(Cc4cccc(C)c4)cnc32)cc1
inactive: growth inhibition [1] -5.14% | growth inhibition [2] -6.1% | viability increase [3] 1.15% | viability [4] 99.9% | viability [5] 93.7% | inhibition [6] 2.65% | RAM network inhibition [7] 1.34%

COc1cc(C2C(C(=O)OC(C)C)=C(C)Nc3ncnn32)cc(OC)c1OC (stereo unspecified)
inactive: growth inhibition [1] -8.66% | growth inhibition [2] -10.4% | viability increase [3] -3.15% | viability [4] 100% | viability [5] 96.8% | inhibition [6] 1.19% | RAM network inhibition [7] 1.44%

O=C(Nc1nnc(-c2ccc3c(c2)OCCO3)o1)c1ccc(Cc2ccccc2)cc1
inactive: growth inhibition [1] -7.6% | growth inhibition [2] 6.34% | viability increase [3] -4.05% | viability [4] 46.1% | viability [5] 40.9% | inhibition [6] 1.59% | RAM network inhibition [7] 4.3%

O=C(OCn1nnc2ccccc2c1=O)c1cccs1
inactive: growth inhibition [1] -7.72% | growth inhibition [2] 2.16% | viability increase [3] -0.21% | viability [4] 103% | viability [5] 95.9% | inhibition [6] 0.24% | RAM network inhibition [7] 3.6%

Cc1ccc2nc(NC(=O)C3CCN(S(=O)(=O)c4ccc5c(c4)oc(=O)n5C)CC3)sc2c1
inactive: growth inhibition [1] -5.8% | growth inhibition [2] -24.5% | viability increase [3] 1.75% | viability [4] 82.2% | viability [5] 88.9% | inhibition [6] 1.54% | RAM network inhibition [7] 9.3%

Cc1ccc(NC(=O)c2cnc3scc(C)n3c2=O)c(C)c1
inactive: growth inhibition [1] -4.27% | growth inhibition [2] -12.6% | viability increase [3] -3.97% | viability [4] 106% | viability [5] 96.5% | inhibition [6] -0.14% | RAM network inhibition [7] 1.14%

CC(=O)Nc1ccc(S(=O)(=O)Nc2nc(C)cc(-n3nc(C)cc3C)n2)cc1
inactive: growth inhibition [1] -8.39% | growth inhibition [2] -6.55% | viability increase [3] -1.84% | viability [4] 102% | viability [5] 102% | inhibition [6] 1.25% | RAM network inhibition [7] 2.89%

O=c1oc2ccccc2n1CCCOc1ccccc1
inactive: growth inhibition [1] 1.24% | growth inhibition [2] -1.04% | viability increase [3] 1.28% | viability [4] 98.1% | viability [5] 96.5% | inhibition [6] 2.02% | RAM network inhibition [7] 1.62%

CCOC(=O)N1CCN(c2cc(C)nc3nc(C)nn23)CC1
inactive: growth inhibition [1] -11.9% | growth inhibition [2] -9.88% | viability increase [3] -1.28% | viability [4] 105% | viability [5] 97.1% | inhibition [6] 3.44% | RAM network inhibition [7] 2.21%

Cc1ccc(NC(=O)c2ccco2)cc1C
inactive: growth inhibition [1] 4.04% | growth inhibition [2] 0.435% | viability increase [3] -3.07% | viability [4] 95.5% | viability [5] 90.5% | inhibition [6] 0.665% | RAM network inhibition [7] 0.93%

CC(=O)CCc1c(C)c2cccc(C)c2[nH]c1=O
inactive: growth inhibition [1] 1.6% | growth inhibition [2] 1.5% | viability increase [3] -3.1% | viability [4] 93.4% | viability [5] 96.5% | inhibition [6] 2.75% | RAM network inhibition [7] 3.81%

COc1ccc(Cc2nc(-c3cccs3)no2)cc1OC
inactive: growth inhibition [1] 1.64% | growth inhibition [2] 5.25% | viability increase [3] 0.92% | viability [4] 76.8% | viability [5] 80.9% | inhibition [6] 1.62% | RAM network inhibition [7] 7.4%

Cc1cc(C)n(C(CC(=O)N2CCc3ccccc3C2)C(=O)O)n1 (stereo unspecified)
inactive: growth inhibition [1] -3.07% | growth inhibition [2] -0.04% | viability increase [3] 0.01% | viability [4] 102% | viability [5] 95.5% | inhibition [6] 0% | RAM network inhibition [7] 5.81%

COCC(C)NC(=O)c1cc(-c2ccc(O)cc2)on1 (stereo unspecified)
inactive: growth inhibition [1] -1.88% | growth inhibition [2] 4.68% | viability increase [3] -3.12% | viability [4] 105% | viability [5] 100% | inhibition [6] 2.48% | RAM network inhibition [7] 0.94%

Cc1cc(C)n(-c2nc3ccccc3nc2Nc2ccc(CC(=O)O)cc2)n1
inactive: growth inhibition [1] 5.73% | growth inhibition [2] -0.88% | viability increase [3] -1.81% | viability [4] 98.8% | viability [5] 95.5% | inhibition [6] -1.14% | RAM network inhibition [7] -2.71%

CC(C)Sc1nc2c(c(=O)n1C)SC(C)C2 (stereo unspecified)
inactive: growth inhibition [1] -7.53% | growth inhibition [2] 2.86% | viability increase [3] -1.28% | viability [4] 106% | viability [5] 99.5% | inhibition [6] 1.61% | RAM network inhibition [7] 5.77%

CSc1cccc(NC(=O)CN2C(=O)c3ccccc3S2(=O)=O)c1
inactive: growth inhibition [1] -2.94% | growth inhibition [2] 3.68% | viability increase [3] -0.41% | viability [4] 106% | viability [5] 101% | inhibition [6] 0.095% | RAM network inhibition [7] 0.05%

COc1ccc(C2NC(=O)NC(O)(C(F)(F)F)C2C(=O)c2ccc(C)cc2)cc1 (stereo unspecified)
inactive: growth inhibition [1] 6.2% | growth inhibition [2] -7.89% | viability increase [3] -2.35% | viability [4] 100% | viability [5] 95.1% | inhibition [6] 0.56% | RAM network inhibition [7] -1.03%

Cc1[nH]n2c(=O)c3c(nc2c1-c1ccc(Cl)cc1)CCC3
inactive: growth inhibition [1] -14.1% | growth inhibition [2] -8.77% | viability increase [3] -2.32% | inhibition [6] 1.88% | RAM network inhibition [7] 6.65%
active: viability [4] 22.5% | viability [5] 26.8%

Cn1c(C(=O)NCc2ccccn2)cc2c(=O)n(C)c3ccccc3c21
inactive: growth inhibition [1] -1.81% | growth inhibition [2] 0.035% | viability increase [3] -4.13% | viability [4] 103% | viability [5] 89.5% | inhibition [6] 0.965% | RAM network inhibition [7] -0.15%

O=C(Nc1ccc2c(c1)OCO2)C1CCCN1C(=O)OCc1ccccc1 (stereo unspecified)
inactive: growth inhibition [1] -17.8% | growth inhibition [2] -4.2% | viability increase [3] -1.45% | viability [4] 94.4% | viability [5] 93.6% | inhibition [6] 1.32% | RAM network inhibition [7] 4.12%

COc1ccc(S(=O)(=O)Cc2ccc(C(=O)NC3CCCC3)o2)cc1
inactive: growth inhibition [1] -0.76% | growth inhibition [2] -12% | viability increase [3] -1.65% | viability [4] 108% | viability [5] 96.3% | inhibition [6] 1.19% | RAM network inhibition [7] 2.65%

O=C(NCCN1CCc2ccccc2C1)Nc1ccc(F)cc1
inactive: growth inhibition [1] -4.88% | growth inhibition [2] -2.83% | viability increase [3] -3.99% | viability [4] 105% | viability [5] 100% | inhibition [6] 2.19% | RAM network inhibition [7] 2.62%

CCN1CCN(c2ncnc3c2cnn3-c2ccccc2)CC1
inactive: growth inhibition [1] -13.8% | growth inhibition [2] -7.68% | viability increase [3] 1.69% | viability [4] 102% | viability [5] 89.8% | inhibition [6] 1.7% | RAM network inhibition [7] 2.03%

O=C1c2ccccc2C(=O)N1CCCCN(C(=O)c1ccco1)c1ccc(Cl)cc1
inactive: growth inhibition [1] -1.78% | growth inhibition [2] -17.5% | viability increase [3] -2.82% | viability [4] 102% | viability [5] 91.1% | inhibition [6] 2.79% | RAM network inhibition [7] 5.33%

COc1ccc(C(C#N)(CCC#N)CCC#N)cc1OC
inactive: growth inhibition [1] -14.5% | growth inhibition [2] -4.89% | viability increase [3] -1.32% | viability [4] 99.7% | viability [5] 105% | inhibition [6] 1.13% | RAM network inhibition [7] 3.89%

CCOc1ccc2nc(N3CCCC(C(=O)NCCCN4CCOCC4)C3)sc2c1 (stereo unspecified)
inactive: growth inhibition [1] -10.1% | growth inhibition [2] -15.6% | viability increase [3] -2.55% | viability [4] 86.3% | viability [5] 92.8% | inhibition [6] 1.36% | RAM network inhibition [7] 0.52%
